Activity, IC50 and Kd data for 8 compounds are collected here from ChEMBL document CHEMBL2169814, “Structure-based design, synthesis, and characterization of dual hotspot small-molecule HIV-1 entry inhibitors” (J Med Chem, 2012).

pIC50, pKd: −log10 of the molar value. Calls of active or inactive are those of the source. The calls are words filed in the database; no cut-off is given here.

In series [1] the test system is Human immunodeficiency virus 1. The series is described as follows: Increase in binding of minimal core of HIV1 YU2 gp120 into 17b in canine Cf2Th-CCR5 by SPR assay.
Series [2] can be described thus: Inhibition of ampotrophic murine leukemia virus envelope glycoprotein assessed as inhibition of viral entry in canine Cf2Th cells expressing human CD4 and CCR5 after 2 to 4 hrs by luciferase activity based luminescence assay.
For series [3], the system named is Human immunodeficiency virus 1. Briefly: Increase in binding of full length of HIV1 YU2 gp120 expressed into 17b in canine Cf2Th-CCR5 by SPR assay. A general note: In SPR one partner is held on a chip, and binding of the other changes the refractive index at the surface.
Series [4] in a line: Inhibition of recombinant HIV-1 YU2 envelope glycoprotein-120 assessed as inhibition of viral entry in canine Cf2Th cells expressing CD4/CCR5 after 2 to 4 hrs by luciferase activity based luminescence assay. The format is cell-based, Human immunodeficiency virus 1. The procedure, abridged: (§1)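 Single-round luciferase-encoding recombinant HIV-1 pseudotyped with wild-type or mutant YU2 Env, made in 293T cells and dosed by RT units. Cf2Th/CD4-CCR5 cells seeded 24 h before. […] Cells lysed by freeze-thaw; luciferase read by luminometer.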

Series [5] concerns Human immunodeficiency virus 1. The series is described as follows: Antiviral activity against HIV-1 YU2 infected in canine Cf2Th-CCR5 cells assessed as activation of viral infectivity after 2 to 4 hrs by luminometer relative to JRC-I-191. The format is functional, organism-based.
Series [6] has as its system Human immunodeficiency virus 1. The series is described as follows: Antiviral activity against HIV-1 YU2 infected in canine Cf2Th-CCR5 cells assessed as activation of viral infectivity after 2 to 4 hrs by luminometer relative to NBD-556. The format is functional, organism-based.
A short description of series [7]: Binding affinity to HIV-1 YU2 gp120 at 80 to 130 uM by VP-ITC analysis. The arrangement: species or system Human immunodeficiency virus 1.
Series [8] deals with Human immunodeficiency virus 1. Briefly: Antiviral activity against HIV-1 clade B Env pseudovirus assessed as geometric mean titer for virus neutralization to infect human TZM-bl cells by luciferase assay. The format is functional, organism-based. Conditions: Human immunodeficiency virus 1, clade B. The procedure, abridged: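 Env-pseudoviruses made in 293T cells co-transfected with rev/env plasmid and env-deficient backbone (pSGΔ3env); supernatants harvested at 2 days, filtered. Virus (MOI ~0.01–0.1) preincubated 30 min at 37°C with serially diluted reagent (media with 10% DMSO), duplicate wells, then used to infect TZM-bl cells. Luciferase read-out; 5-parameter hill fit gives IC50/IC80; geometric mean titer across isolates.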

In series [9] the test system is Human immunodeficiency virus 1. The series is described as follows: Antiviral activity against HIV-1 clade C Env pseudovirus assessed as geometric mean titer for virus neutralization to infect human TZM-bl cells by luciferase assay. The format is functional, organism-based. The method in brief: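 Env-pseudoviruses were made in 293T cells cotransfected with rev/env plasmid and the env-deficient pSGΔ3env backbone, then harvested at 2 days. Virus (MOI ~0.01–0.1) was preincubated 30 min at 37°C with serially diluted compound in medium containing 10% DMSO, in duplicate, then used to infect TZM-bl cells. Luciferase read-out; IC50 from a 5-parameter Hill fit; geometric mean across isolates.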

Series [10] deals with Human immunodeficiency virus 1. The series is described as follows: Antiviral activity against HIV-1 YU2 infected in canine Cf2Th-CCR5 cells assessed as activation of viral infectivity after 2 to 4 hrs by luminometer relative to TS-II-224. The format is functional, organism-based.
A short description of series [11]: Inhibition of recombinant HIV-1 89.6 envelope glycoprotein-120 assessed as inhibition of viral entry in canine Cf2Th cells expressing CD4/CCR5 after 2 to 4 hrs by luciferase activity based luminescence assay. The format is cell-based, Human immunodeficiency virus 1. The procedure, abridged:
(§2)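 Single-round luciferase-reporter viruses were made in 293T cells with Gag-Pol packaging and Env plasmids (A-MLV Env plus rev), then normalized by RT activity. […] Cf2Th/CD4-CCR5 or CD4-CXCR4 targets were exposed for 2–4 h, cultured 48 h, lysed by freeze-thaw, and luciferase was read.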

Series [12] can be described thus: Inhibition of recombinant HIV-1 JRFL envelope glycoprotein-120 assessed as inhibition of viral entry in canine Cf2Th cells expressing CD4/CCR5 after 2 to 4 hrs by luciferase activity based luminescence assay. The format is cell-based, Human immunodeficiency virus 1. The procedure, abridged:
as §2

Series [13] in a line: Inhibition of recombinant HIV-1 ADA envelope glycoprotein-120 assessed as inhibition of viral entry in canine Cf2Th cells expressing CD4/CCR5 after 2 to 4 hrs by luciferase activity based luminescence assay. The format is cell-based, Human immunodeficiency virus 1. The method in brief:
as §2

A short description of series [14]: Inhibition of recombinant HIV-1 HXBc2 envelope glycoprotein-120 assessed as inhibition of viral entry in canine Cf2Th cells expressing CD4/CCR5 after 2 to 4 hrs by luciferase activity based luminescence assay. The format is cell-based, Human immunodeficiency virus 1. The method in brief:
as §2

Series [15] in a line: Inhibition of recombinant HIV-1 KB9 envelope glycoprotein-120 assessed as inhibition of viral entry in canine Cf2Th cells expressing CD4/CCR5 after 2 to 4 hrs by luciferase activity based luminescence assay. The format is cell-based, Human immunodeficiency virus 1. The procedure, abridged: as §2
Series [16] in a line: Cytotoxicity against canine Cf2Th-CD4-CCR5 assessed as cell viability at 1 to 100 uM after 48 hrs by luminometer. The format is cell-based, Canis lupus familiaris. Conditions: dog, thymocyte. The procedure, abridged: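 Cf2Th/CD4-CCR5 cells were seeded at 6×10^3/well 24 h ahead and exposed to compound at 1–100 μM (DMSO at 2% as control) for 2–4 h at 37°C. Medium was then topped up and cells were incubated 48 h at 37°C. After 30 min at room temperature, CellTiter-Glo was added for 5–10 min, and luminescence was read for 5 s.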

The subject of series [17] is Envelope glycoprotein gp160 (Human immunodeficiency virus type 1 group M subtype B (isolate HXB2)(HIV-1)), P04578 [S375W]. The series is described as follows: Inhibition of recombinant HIV-1 YU2 envelope glycoprotein-120 S375W mutant assessed as inhibition of viral entry in canine Cf2Th cells expressing CD4/CCR5 after 2 to 4 hrs by luciferase activity based luminescence assay. The format is cell-based. Particulars: Human immunodeficiency virus 1. The procedure, abridged: as §1

What is called pIC50 is −log10 of the IC50, conventionally taken in molar units. As for `CN1C(C)(C)CC(NC(=O)C(=O)Nc2ccc(Cl)c(F)c2)CC1(C)C`, the result in series [1], in series [3] and in series [5] was Active. Besides, the values for the pIC50 in series [2] and in series [4] were 4.03 and 4.31, respectively.
For orientation: pKd means the Kd on a negative log10 scale, so that one unit is a factor of ten. Read a low pKd as a high Kd. With `CC1(C)CC(NC(=O)C(=O)Nc2ccc(Br)cc2)CC(C)(C)N1`, the pIC50 in [2] and in series [4] was below 4.00 throughout. For the same compound, the outcome in series [6] was Active. The compound also had a pKd in series [7] of 5.66.
Regarding `CC1(C)CC(NC(=O)C(=O)Nc2ccc(Cl)c(F)c2)CC(C)(C)N1`, the pIC50 was below 4.00 in series [2] and 4.26 in series [4]. In [6], the outcome was Active.
Consider `CC1(C)CC(NC(=O)C(=O)Nc2ccc(Cl)cc2)CC(C)(C)N1`, for which the negative logarithm of the IC50 (pIC50) was below 4.00 in series [2], below 4.00 in series [4] and 4.53 in series [8]. Besides, the result in series [9] was Active.
For `N[C@@H]1Cc2ccccc2[C@H]1NC(=O)C(=O)Nc1ccc(Cl)c(F)c1`, the outcome in [1], in series [3] and in [10] was Active. Also, the pIC50 in series [2] is 4.07; in series [11], 4.30; in [4], 4.06; in series [12], 4.30; in [13] it was 4.30; in [14] it was 4.30. Also, the pIC50 in series [15] was 4.30. The pKd in series [7] is 5.96.
`N=C(N)N[C@H]1Cc2ccccc2[C@@H]1NC(=O)C(=O)Nc1ccc(Cl)c(F)c1.O=CO`: the outcome in series [1], in series [3] and in [9] was Active. Moreover, the Activity entry in series [16] is given as “Non-toxic”. Moreover, the negative-log IC50 (pIC50) was below 4.00 in series [2], 4.64 in [4] and 5.10 in [8]. The outcome in series [10] and in series [17] was inactive. For the same compound, the pKd in series [7] is 6.60.
Take `N[C@H]1Cc2ccccc2[C@@H]1NC(=O)C(=O)Nc1ccc(Cl)c(F)c1`: the outcome in series [1], in [3] and in [10] was Active. The negative logarithm of the IC50 (pIC50) is 4.24 in [2]; 4.30 in [11]; 4.27 in [4]; 4.30 in series [12]; 4.30 in series [13]; 4.30 in series [14]. In series [15], the negative logarithm of the IC50 (pIC50) was 4.30.
With `N=C(N)N[C@@H]1Cc2ccccc2[C@H]1NC(=O)C(=O)Nc1ccc(Cl)c(F)c1`, the outcome in [1], in [3] and in [9] was Active. Further, the pIC50 in [2] was below 4.00; in series [4], 4.67; in series [8], 5.05. Also, the outcome in [10] and in series [17] was inactive. Also, the pKd in series [7] is 6.52.
